Laboratory results published in ChEMBL document CHEMBL4145466, “Design, synthesis, and biological evaluation of novel combretastatin A-4 thio derivatives as microtubule targeting agents” (Eur J Med Chem, 2018).
pIC50: −log10 of the molar value. Active and inactive are the calls of the source. No cut-off for these calls is given here.

Assays:
[1] = molecular target: T1, Tubulin (Homo sapiens) (UniProt P68371+Q9H4B7+P0DPH7+P68366+Q13509+Q71U36+P04350+Q3ZCM7+P07437+P68363+Q9BQE3+Q6PEY2+Q13885+Q9BVA1+Q9BUF5); assay: Inhibition of tubulin polymerization in human A431 cells assessed as micronuclei formation at 1 uM after 24 hrs by ELISA; assay type: cell-based
[2] = test system: SK-OV-3; assay: Induction of apoptosis in human SKOV3 cells after 24 hrs by FITC Annexin V/propidium iodide staining-based FACScan flow cytometric analysis; assay type: functional, cell-based
Procedure, shortened: (§1)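 After 24 h of compound exposure, 1 × 10^6 cells were labelled with annexin V-FITC and PI for 15 min at 25 °C in the dark. They were read on a FACScan with 488 nm excitation, detecting FITC at 525 nm and PI at 620 nm. Results are mean ± SD of three independent experiments, with Dunnett's test against control.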

[3] = test system: Tubulin; assay: Inhibition of tubulin polymerization in human HaCaT cells assessed as micronuclei formation at 1 uM after 24 hrs by ELISA; assay type: cell-based
[4] = test system: MCF7; assay: Induction of apoptosis in human MCF7 cells after 24 hrs by FITC Annexin V/propidium iodide staining-based FACScan flow cytometric analysis; assay type: functional, cell-based; procedure, shortened: as §1
[5] = molecular target: T1, Tubulin (Homo sapiens); assay: Inhibition of tubulin polymerization in human A431 cells assessed as perturbation in cytoskeleton structure at 1 uM after 24 hrs by ELISA; assay type: cell-based
[6] = test system: MDA-MB-231; assay: Cell cycle arrest in human MDA-MB-231 cells assessed as accumulation of cells at G2/M phase at 0.1 to 1 uM after 24 hrs by propidium iodide staining-based FACS analysis; assay type: functional
Procedure, shortened: (§2)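 Cells were seeded at 5 × 10^5 per well in DMEM with 10% FBS and left overnight, then exposed to 0.1, 0.5 or 1 µM for 24 h. DMSO served as the negative control and 50 nM camptothecin as the positive control. Cells were trypsinized, fixed in 70% ethanol for 30 min at 4 °C, stained with 50 µg/mL PI plus 100 µg/mL RNase A for 30 min in the dark, and analysed by flow cytometry. Results are mean ± SD of three experiments, compared by ANOVA with Dunnett's test.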

[7] = test system: HaCaT; assay: Cell cycle arrest in human HaCaT cells assessed as accumulation of cells at G2/M phase at 0.1 to 1 uM after 24 hrs by propidium iodide staining-based FACS analysis; procedure, shortened: as §2
[8] = molecular target: T1, Tubulin (Homo sapiens); assay: Inhibition of tubulin polymerization in human MDA-MB-231 cells assessed as micronuclei formation at 1 uM after 24 hrs by ELISA; assay type: cell-based
[9] = molecular target: T1, Tubulin (Homo sapiens); assay: Inhibition of tubulin polymerization in human A431 cells assessed as perturbation in cytoskeleton structure at 1 uM after 24 hrs by Hoechst 33258/FITC staining-based flow cytometric analysis; assay type: cell-based
[10] = Cytotoxicity against human CCD39Lu cells after 48 hrs by MTT assay; assay type: cell-based
Procedure, shortened: (§3)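 Cells in DMEM with 10% FBS were plated at 2 × 10^4 per well and left overnight, then treated for 48 h at 0.6–20 µM (six concentrations) from 10 mM DMSO stocks. MTT was added for 2 h, and formazan was dissolved in DMSO and read at 570 nm. Viability was expressed as % of control, with IC50 taken from dose-response curves. Results are mean ± SD of three independent experiments.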

[11] = molecular target: T1, Tubulin (Homo sapiens); assay: Inhibition of tubulin polymerization in human A431 cells assessed as micronuclei formation at 1 uM after 24 hrs by Hoechst 33258/FITC staining-based flow cytometric analysis; assay type: cell-based
[12] = molecular target: T1, Tubulin (Homo sapiens); assay: Inhibition of tubulin polymerization in human MDA-MB-231 cells assessed as micronuclei formation at 1 uM after 24 hrs by Hoechst 33258/FITC staining-based flow cytometric analysis; assay type: cell-based
[13] = test system: SK-OV-3; assay: Cytotoxicity against human SKOV3 cells after 48 hrs by MTT assay; assay type: functional, cell-based; details: SK-OV-3, 48 h; procedure, shortened: as §3
[14] = test system: Tubulin; assay: Inhibition of tubulin polymerization in human HaCaT cells assessed as perturbation in cytoskeleton structure at 1 uM after 24 hrs by Hoechst 33258/FITC staining-based […]; assay type: cell-based
Procedure, shortened: (§4)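 Cells seeded at 12.5 × 10^4 per well and exposed to 1 µM compound for 24 h. Nuclei were stained with Hoechst 33258 (10 µg/mL, 30 min, 37 °C), then fixed in 4% formaldehyde/PBS (15 min, RT). Cells were permeabilized with 1% Triton X-100, blocked with 2% BSA/PBS for 1 h, and incubated with anti-α-tubulin-FITC (1:50) overnight at 4 °C. Imaged by fluorescence microscopy.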

[15] = molecular target: T1, Tubulin (Homo sapiens); assay: Inhibition of tubulin polymerization in human MCF7 cells assessed as micronuclei formation at 1 uM after 24 hrs by Hoechst 33258/FITC staining-based […] analysis; assay type: cell-based; procedure, shortened: as §4
[16] = test system: HaCaT; assay: Cytotoxicity against human HaCaT cells after 48 hrs by MTT assay; assay type: cell-based; procedure, shortened: as §3
[17] = test system: A-431; assay: Induction of apoptosis in human A431 cells after 24 hrs by FITC Annexin V/propidium iodide staining-based FACScan flow cytometric analysis; assay type: functional, cell-based; procedure, shortened: as §1
[18] = test system: MCF7; assay: Cytotoxicity against human MCF7 cells after 48 hrs by MTT assay; assay type: functional, cell-based; details: MCF7, 48 h; procedure, shortened: as §3
[19] = molecular target: T1, Tubulin (Homo sapiens); assay: Inhibition of tubulin polymerization in human HeLa cells assessed as micronuclei formation at 1 uM after 24 hrs by ELISA; assay type: cell-based
[20] = test system: HeLa; assay: Cytotoxicity against human HeLa cells after 48 hrs by MTT assay; assay type: functional, cell-based; procedure, shortened: as §3
[21] = molecular target: T1, Tubulin (Homo sapiens); assay: Inhibition of tubulin polymerization in human HeLa cells assessed as micronuclei formation at 1 uM after 24 hrs by Hoechst 33258/FITC staining-based […] analysis; assay type: cell-based; procedure, shortened: as §4
[22] = test system: MCF7; assay: Cell cycle arrest in human MCF7 cells assessed as accumulation of cells at G2/M phase at 0.1 to 1 uM after 24 hrs by propidium iodide staining-based FACS analysis; assay type: functional; procedure, shortened: as §2
[23] = molecular target: T1, Tubulin (Homo sapiens); assay: Inhibition of tubulin polymerization in human HeLa cells assessed as perturbation in cytoskeleton structure at 1 uM after 24 hrs by ELISA; assay type: cell-based
[24] = molecular target: T1, Tubulin (Homo sapiens); assay: Inhibition of tubulin polymerization in human SKOV3 cells assessed as micronuclei formation at 1 uM after 24 hrs by ELISA; assay type: cell-based
[25] = molecular target: T1, Tubulin (Homo sapiens); assay: Inhibition of tubulin polymerization in human SKOV3 cells assessed as micronuclei formation at 1 uM after 24 hrs by Hoechst 33258/FITC staining-based flow cytometric analysis; assay type: cell-based; procedure, shortened: as §4
[26] = molecular target: T1, Tubulin (Homo sapiens); assay: Inhibition of tubulin polymerization in human MCF7 cells assessed as perturbation in cytoskeleton structure at 1 uM after 24 hrs by Hoechst 33258/FITC staining-based flow cytometric analysis; assay type: cell-based; procedure, shortened: as §4
[27] = test system: A-431; assay: Cell cycle arrest in human A431 cells assessed as accumulation of cells at G2/M phase at 0.1 to 1 uM after 24 hrs by propidium iodide staining-based FACS analysis; assay type: functional; procedure, shortened: as §2
[28] = molecular target: T1, Tubulin (Homo sapiens); assay: Inhibition of tubulin polymerization in human MCF7 cells assessed as perturbation in cytoskeleton structure at 1 uM after 24 hrs by ELISA; assay type: cell-based
[29] = molecular target: T1, Tubulin (Homo sapiens); assay: Inhibition of tubulin polymerization in human SKOV3 cells assessed as perturbation in cytoskeleton structure at 1 uM after 24 hrs by ELISA; assay type: cell-based
[30] = test system: HeLa; assay: Induction of apoptosis in human HeLa cells after 24 hrs by FITC Annexin V/propidium iodide staining-based FACScan flow cytometric analysis; assay type: functional, cell-based; procedure, shortened: as §1
[31] = molecular target: T1, Tubulin (Homo sapiens); assay: Inhibition of tubulin polymerization in human MDA-MB-231 cells assessed as perturbation in cytoskeleton structure at 1 uM after 24 hrs by ELISA; assay type: cell-based

## COc1ccc(-c2ocnc2-c2cc(OC)c(SC)c(OC)c2)cc1O
[1]
  inhibition: Active
[2]
  Activity: Dose-dependent effect
[3]
  inhibition (INH): Active
[4]
  Activity: Dose-dependent effect
[5]
  inhibition: Active
[6]
  Activity: Active
[7]
  Activity: Toxic
[8]
  inhibition: Active
[9]
  inhibition: Active
[10]
  pIC50: < 4.70
[11]
  inhibition: Active
[12]
  inhibition: Active
[13]
  pIC50: 6.60
[14]
  inhibition (INH): Active
[15]
  inhibition: Active
[16]
  pIC50: 6.49
[17]
  Activity: Dose-dependent effect
[18]
  pIC50: 6.35
[19]
  inhibition: Active
[20]
  pIC50: 8.05
[21]
  inhibition: Active
[22]
  Activity: Active
[23]
  inhibition: Active
[24]
  inhibition: Active
[25]
  inhibition: Active
[26]
  inhibition: Active
[27]
  Activity: Active
[28]
  inhibition: Active
[29]
  inhibition: Active
[30]
  Activity: Dose-dependent effect
[31]
  inhibition: Active

## COc1ccc(-c2ocnc2-c2cc(Br)c(OC)c(OC)c2)cc1SC
[1]
  inhibition: Active
[2]
  Activity: Dose-dependent effect
[3]
  inhibition (INH): Active
[4]
  Activity: Dose-dependent effect
[5]
  inhibition: Active
[6]
  Activity: Active
[7]
  Activity: Toxic
[8]
  inhibition: Active
[9]
  inhibition: Active
[10]
  pIC50: < 4.70
[11]
  inhibition: Active
[12]
  inhibition: Active
[13]
  pIC50: 5.94
[14]
  inhibition (INH): Active
[15]
  inhibition: Active
[16]
  pIC50: 6.28
[17]
  Activity: Dose-dependent effect
[18]
  pIC50: 5.56
[19]
  inhibition: Active
[20]
  pIC50: 6.20
[21]
  inhibition: Active
[22]
  Activity: Active
[23]
  inhibition: Active
[24]
  inhibition: Active
[25]
  inhibition: Active
[26]
  inhibition: Active
[27]
  Activity: Active
[28]
  inhibition: Active
[29]
  inhibition: Active
[30]
  Activity: Dose-dependent effect
[31]
  inhibition: Active
